Assay results of several laboratories.
Compare with care: the assays were run in different laboratories.
Effect on: microbial growth

SMILES	organism	method	strain	time	MIC
Cc1ccc(C)n1-c1ccc(C(=O)NNC=O)cc1	Aspergillus niger	broth dilution	ATCC6275		250 µg/mL
CCCCCCCCCN1CCNCC1	Lodderomyces parapsilosis	broth dilution	ATCC22019	48 h	> 31.3 µg/mL
CCc1cc(Nc2cc(=O)n(CCCCO)c(=O)[nH]2)ccc1C	Bacteroides fragilis	agar dilution		48 h	> 32 µg/mL
CCCCCCCCCCCCN1CCNCC1	Lodderomyces parapsilosis		ATCC22019		1.95 µg/mL
Cc1ccc(C)n1-c1ccc(-c2nnc(-c3ccccc3Cl)[nH]2)cc1	Aspergillus niger	broth dilution	ATCC6275		8 µg/mL
O=[N+]([O-])c1ccc(-c2nc3ccccc3n2Cc2ccccc2)cc1	Aspergillus niger		ATCC16404		64 µg/mL
CCCCCCCCCCN1CCNCC1	Lodderomyces parapsilosis	broth dilution	ATCC22019	48 h	15.6 µg/mL
Clc1ccccc1-c1nc2ccccc2[nH]1	Aspergillus niger		ATCC16404		512 µg/mL
Cc1ccc(C)n1-c1ccc(-c2nnc(-c3cccc([N+](=O)[O-])c3)[nH]2)cc1	Aspergillus niger	broth dilution	ATCC6275		31.2 µg/mL
OC(CN1CCOCC1)(Cn1cncn1)c1ccc(F)cc1F (stereo not shown)	Lodderomyces parapsilosis	broth dilution	ATCC22019	48 h	31.3 µg/mL
O=C1NN=C(N=Cc2ccc(O)c(O)c2)C1=NNn1c(-c2ccccc2)nc2ccccc2c1=O	Aspergillus niger	broth dilution			107 µM
O=c1[nH]c(NCc2ccc(Cl)c(Cl)c2)nc2ncn(CCN3CCOCC3)c12	Bacteroides fragilis	agar dilution		48 h	> 32 µg/mL
O=[N+]([O-])c1cccc(-c2nc3ccccc3[nH]2)c1	Aspergillus niger		ATCC16404		512 µg/mL
CCCCCCCCCCCCCN1CCN(CC(O)(Cn2cncn2)c2ccc(F)cc2F)CC1 (stereo not shown)	Lodderomyces parapsilosis	broth dilution	ATCC22019	48 h	< 0.24 µg/mL
CC1=NN(CNc2ccc(Cl)cc2)C(=O)C1=NNn1c(-c2ccccc2)nc2ccccc2c1=O	Aspergillus niger	broth dilution			51.5 µM
c1ccc2c(-c3nc4ccccc4[nH]3)c3ccccc3cc2c1	Aspergillus niger		ATCC16404		256 µg/mL
CCCCCCCCCCCN1CCNCC1	Lodderomyces parapsilosis	broth dilution	ATCC22019	48 h	7.8 µg/mL
CC1=NN(CNc2ccc(C(=O)O)cc2)C(=O)C1=NNn1c(-c2ccccc2)nc2ccccc2c1=O	Aspergillus niger	broth dilution			50.5 µM
Cc1ccc2nc(-c3ccccc3O)[nH]c2c1	Aspergillus niger		ATCC16404		512 µg/mL
Fc1ccc(C2(Cn3cncn3)CO2)c(F)c1 (stereo not shown)	Lodderomyces parapsilosis	broth dilution	ATCC22019	48 h	> 31.3 µg/mL
Cc1ccc(C)n1-c1ccc(-c2nnc(-c3c(Cl)cccc3Cl)[nH]2)cc1	Aspergillus niger	broth dilution	ATCC6275		2 µg/mL
Cc1ccc2nc(-c3ccc([N+](=O)[O-])cc3)n(Cc3ccccc3)c2c1	Aspergillus niger		ATCC16404		256 µg/mL
CC[C@H](C)C[C@H](C)CCCCCCCCC(=O)N[C@H]1C[C@@H](O)[C@@H](NCCN)NC(=O)[C@@H]2[C@@H](O)CCN2C(=O)[C@H]([C@H](O)CCN)NC(=O)[C@H]([C@H](O)[C@@H](O)c2ccc(O)cc2)NC(=O)[C@@H]2C[C@@H](O)CN2C(=O)[C@H]([C@@H](C)O)NC1=O	Lodderomyces parapsilosis	broth dilution	ATCC22019	48 h	1.95 µg/mL
Cc1ccc2nc(-c3ccc([N+](=O)[O-])cc3)n(Cc3ccc(Cl)cc3)c2c1	Aspergillus niger		ATCC16404		64 µg/mL
O=C(c1cc(O)c(O)c(O)c1)c1cc2ccccc2o1	Lodderomyces parapsilosis	broth dilution			16 µg/mL
